The values below come from ChEMBL document CHEMBL4145527, “Targeting polyamine transport in Trypanosoma cruzi” (Eur J Med Chem, 2018).

Activity calls are given as the source filed them. The rule behind the calls is not given here.

Data set [1] addresses T1, Putative amino acid permease/transporter (Trypanosoma cruzi, UniProt D5FGE8).
T1 sequence (D5FGE8 whole entry): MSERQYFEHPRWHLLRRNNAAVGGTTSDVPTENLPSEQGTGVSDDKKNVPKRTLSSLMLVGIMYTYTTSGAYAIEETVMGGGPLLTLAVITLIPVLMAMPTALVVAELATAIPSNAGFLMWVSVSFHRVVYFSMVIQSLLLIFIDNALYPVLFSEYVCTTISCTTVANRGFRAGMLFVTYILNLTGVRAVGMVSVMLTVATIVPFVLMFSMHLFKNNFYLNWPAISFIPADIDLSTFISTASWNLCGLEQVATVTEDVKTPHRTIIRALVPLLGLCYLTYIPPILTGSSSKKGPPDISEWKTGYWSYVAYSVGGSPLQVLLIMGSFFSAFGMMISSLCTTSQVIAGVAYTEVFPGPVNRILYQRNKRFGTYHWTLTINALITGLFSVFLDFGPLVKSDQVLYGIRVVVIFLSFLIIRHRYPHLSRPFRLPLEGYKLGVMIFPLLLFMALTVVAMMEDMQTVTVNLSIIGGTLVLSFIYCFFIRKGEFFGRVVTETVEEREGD
Kind of data set: Inhibition of Trypanosoma cruzi Y epimastigotes PAT assessed as reduction in [3H]-putrescine uptake after 10 mins by liquid scintillation counting method. In a few lines: (§1)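 Y-strain epimastigotes from BHT culture were washed twice in PBS. 10^7 cells in PBS-2% glucose were given [3H]-putrescine (5 µM) or [3H]-spermidine (15 µM), 0.4 µCi, with inhibitor at 0–30 µM, later narrowed. Incubation was 10 min at 28 °C or 37 °C, stopped with ice-cold buffer and washed; pellets went to scintillation counting. Nonspecific uptake was taken with a 100-fold molar excess of substrate. IC50 was fit by nonlinear regression.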

Data set [2] addresses T2, Putative amino acid permease/transporter (Trypanosoma cruzi) (UniProt D5FGE8).
T2 sequence (whole entry): T1 sequence (D5FGE8 whole entry)
Briefly: Inhibition of Trypanosoma cruzi Y epimastigotes PAT assessed as reduction in [3H]-putrescine uptake up to 30 uM after 10 mins by liquid scintillation counting method. In a few lines:
as §1

In a further data set the test system is Leishmania amazonensis. Briefly: Antiparasitic activity against Leishmania amazonensis MHOM/Br/75/Josefa promastigotes by light microscopic method. The data set is classed as functional, organism-based.
In data set [3] the target is T1, Putative amino acid permease/transporter. Briefly: Inhibition of Trypanosoma cruzi Y epimastigotes PAT assessed as reduction in [3H]--spermidine uptake after 10 mins by liquid scintillation counting method. In a few lines: as §1
Data set [4] addresses T2, Putative amino acid permease/transporter (Trypanosoma cruzi). Kind of data set: Inhibition of Trypanosoma cruzi Y epimastigotes PAT assessed as reduction in [3H]--spermidine uptake up to 30 uM after 10 mins by liquid scintillation counting method. In a few lines: as §1
The test system of data set [5] is Trypanosoma cruzi. Briefly: Ratio of IC50 for Trypanosoma cruzi Y epimastigotes to IC50 for Trypanosoma cruzi Y trypamastigotes. The data set is classed as functional.
For data set [6], the system named is Trypanosoma cruzi. Kind of data set: Potentiation of benznidazole-induced trypanopcidal activity against Trypanosoma cruzi Y epimastigotes at 20 uM after 96 hrs by Neubauer chamber or MTS dye based assay. It counts as functional. The procedure, abridged: (§2)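 Epimastigotes were treated with 30 µM benznidazole alone or with 20 µM polyamine conjugate, for up to 96 h at 28 °C. Parasites were counted (Neubauer or MTS) at 24, 48, 72 and 96 h. Potentiation is the fold change in benznidazole potency with versus without the conjugate.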
For orientation: Tetrazolium dyes change colour on reduction, which living cells bring about.

Data set [7] concerns Trypanosoma cruzi. Kind of data set: Potentiation of benznidazole-induced trypanopcidal activity against Trypanosoma cruzi Y epimastigotes at 20 uM after 48 hrs by Neubauer chamber or MTS dye based assay. The data set is classed as functional. The procedure, abridged: as §2
In data set [8] the test system is Trypanosoma cruzi. Briefly: Potentiation of benznidazole-induced trypanopcidal activity against Trypanosoma cruzi Y epimastigotes at 20 uM after 24 hrs by Neubauer chamber or MTS dye based assay. The data set is classed as functional. The procedure, abridged:
as §2

Data set [9] has as its system Trypanosoma cruzi. Kind of data set: Trypanopcidal activity against Trypanosoma cruzi Y trypamastigotes infected in African green monkey Vero cells treated for 5 days by Neubauer chamber or MTS dye based assay. The data set is classed as functional, organism-based. The conditions noted are these: 120 h. The procedure, abridged:
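VERO cells infected with trypomastigotes were exposed to compound at 0–2.5 µM for five days. Trypomastigote burst was scored after six days of infection. IC50 was obtained by nonlinear regression of dose-response.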

Data set [10] concerns Trypanosoma cruzi. Kind of data set: Potentiation of benznidazole-induced trypanopcidal activity against Trypanosoma cruzi Y epimastigotes at 20 uM after 72 hrs by Neubauer chamber or MTS dye based assay. The data set is classed as functional. The procedure, abridged: as §2
The subject of data set [11] is Trypanosoma cruzi. Kind of data set: Trypanopcidal activity against Trypanosoma cruzi Y epimastigotes after 48 hrs by Neubauer chamber or MTS dye based assay. The data set is classed as functional, organism-based. The procedure, abridged: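 Y-strain epimastigotes, 10^7 cells/well in BHT (pH 7, 10% FCS, hemin), were exposed to 0–100 µM compound at 28 °C for 48 h. Growth was counted in a Neubauer chamber or by MTS. IC50 is 50% viability relative to untreated control, by nonlinear regression; at least triplicate, three independent assays.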

The subject of a further data set is Vero. Kind of data set: Cytotoxicity against African green monkey Vero cells assessed as reduction in cell viability after 24 hrs by crystal violet staining based assay. The conditions noted are these: Chlorocebus sabaeus. The procedure, abridged: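 VERO cells (MEM, 10% heat-inactivated FCS, 37 °C, 5% CO2) were seeded at 10^4 cells/well and treated 24 h with compound at 0–50 µM; PBS served as negative control. Cells were fixed 15 min, stained with 0.5% crystal violet, and absorbance read at 570 nm. IC50 was from nonlinear regression.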

The target of data set [12] is T1, Putative amino acid permease/transporter. Kind of data set: Inhibition of Trypanosoma cruzi Y trypamastigotes PAT assessed as reduction in [3H]--spermidine uptake after 10 mins by liquid scintillation counting method. The procedure, abridged:
(§3)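 Trypomastigotes came from infected VERO cells. 10^7 washed parasites in PBS-2% glucose were given [3H]-putrescine or [3H]-spermidine (0.4 µCi) plus inhibitor for 10 min at 28 °C or 37 °C. The reaction was stopped with ice-cold PBS-glucose, washed and scintillation counted. Background was taken with a 100-fold molar substrate excess. IC50 came from logistic dose-response fit.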

Data set [13] shares this target. Briefly: Inhibition of Trypanosoma cruzi Y trypamastigotes PAT assessed as reduction in [3H]-putrescine uptake after 10 mins by liquid scintillation counting method. The procedure, abridged: as §3
The test system of data set [14] is Trypanosoma cruzi. Briefly: Trypanopcidal activity against Trypanosoma cruzi Y trypamastigotes after 24 hrs by Neubauer chamber or MTS dye based assay. It counts as functional, organism-based. In a few lines: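 Culture-derived trypomastigotes, 10^6 cells/mL, were held at 37 °C for 24 h with compound at 0–2.5 µM. Motility was checked microscopically, and viability was counted by Neubauer chamber or MTS against untreated controls. IC50 was from logistic nonlinear regression.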

The subject of the next data set is HL-60. Briefly: Cytotoxicity against human HL60 cells. It counts as cell-based.
The nature of data set [15]: Selectivity index, ratio of IC50 for cytotoxicity against African green monkey Vero cells to IC50 for trypanopcidal activity against Trypanosoma cruzi Y trypamastigotes. The data set is classed as toxicity, cell-based. The following applies: read-out: Ratio IC50.

Usually IC50 stands for the midpoint of a concentration-inhibition curve.

Turning to `CCCCCCCCCCCCCCCC(=O)NCCCCC(N)C(=O)NCCCNCCCCNCCCN` (centres undefined), the concentration for half-maximal inhibition (IC50) in data set [1] was determined as 2.43 µM. Moreover, the inhibition result in data set [2] is “Active”.

On to `NCCC(=O)CN`, for which the IC50 in the data set with Leishmania amazonensis is 144 µM.

In the case of `NCCCCNCCCCNCc1c2ccccc2cc2ccccc12`, the IC50 came to 13.3 µM in data set [3] and 3.98 µM in [1]. The inhibition entry in data set [2] and in [4] was “Active” throughout.

Take `Cl.Cl.NCCCCNCc1c2ccccc2cc2ccccc12`: the “Ratio IC50” value in the data set with Trypanosoma cruzi [5] is 37. Besides, the “fold change (FC)” value was 11.2 in the data set on Trypanosoma cruzi [6], 1.9 with Trypanosoma cruzi [7], 1.5 in the data set on Trypanosoma cruzi [8] and 6.2 in the data set on Trypanosoma cruzi [10]. The half-maximal inhibitory concentration (IC50) in data set [3] is 8.78 µM; in data set [1], 5.02 µM; with Trypanosoma cruzi [9], 0.52 µM; in the data set with Trypanosoma cruzi [11], 17 µM; with Vero it was 5.86 µM; in data set [12] it was 4.86 µM. Also, the figures for the 50% inhibitory concentration (IC50) (in data set [13]; with Trypanosoma cruzi [14]; in the data set with HL-60) were 4.94 µM, 0.46 µM and 20 µM, respectively. Further, the inhibition result in data set [2] and in data set [4] was “Active” each time. For the same molecule, in data set [15], the selectivity ratio was found to be 12.7.
